Measurements published in ChEMBL document CHEMBL1153389, “Identification of novel antibacterial peptides by chemoinformatics and machine learning” (2009).

Key:
Type in all cases: functional
[1] = test system: Pseudomonas aeruginosa; assay: Antimicrobial activity against Pseudomonas aeruginosa H103 after overnight incubation by broth microdilution method
How it was run: (§1)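 Modified broth microdilution. Peptides are serially diluted in 0.01% acetic acid with 0.2% BSA at 10-fold the final concentration, then added to MH medium in polypropylene plates. Bacteria from an overnight culture are added to a final (2-7) × 10^5 CFU/mL. Plates are incubated overnight at 37 °C. MIC is the lowest concentration with no visible growth.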

[2] = test system: Pseudomonas aeruginosa; assay: Antimicrobial activity against Pseudomonas aeruginosa H1001 expressing luciferase gene assessed as ratio antimicrobial IC50 for drug to Bac2A peptide by luminescence assay
How it was run: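 Peptides are made by SPOT synthesis on cellulose, cleaved, and the spots placed in plate wells. Overnight P. aeruginosa H1001 (fliC::luxCDABE) is diluted 1:500 in 100 mM Tris-HCl pH 7.3 with 20 mM glucose and added to the wells. After 30 min, serial dilutions (8 rows) are made. Luminescence is read at 4 h. IC50 is taken from a sigmoid fit and expressed relative to Bac2A run in the same series.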

[3] = test system: Pseudomonas aeruginosa; assay: Antimicrobial activity against multidrug-resistant Pseudomonas aeruginosa Brazil 9 isolate after overnight incubation by broth microdilution method
How it was run: (§2)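 Modified broth microdilution in polypropylene 96-well plates with Mueller-Hinton (MH) medium. Bulk-synthesized peptides were serially diluted at 10-fold final strength in 0.01% acetic acid with 0.2% BSA, then added 1:10 to MH. Inoculum came from an overnight culture at a final (2-7) × 10^5 CFU/mL. Plates were incubated overnight at 37 °C. MIC was the lowest concentration with no visible growth.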

[4] = test system: Pseudomonas aeruginosa; assay: Antimicrobial activity against multidrug-resistant Pseudomonas aeruginosa Brazil 198 isolate after overnight incubation by broth microdilution method; how it was run: as §2
[5] = test system: Pseudomonas aeruginosa; assay: Antimicrobial activity against multidrug-resistant Pseudomonas aeruginosa Brazil 213 isolate after overnight incubation by broth microdilution method; how it was run: as §2
[6] = test system: Pseudomonas aeruginosa; assay: Antimicrobial activity against Pseudomonas aeruginosa LES400 after overnight incubation by broth microdilution method; how it was run: as §2
[7] = test system: Pseudomonas aeruginosa; assay: Antimicrobial activity against Pseudomonas aeruginosa H1030 after overnight incubation by broth microdilution method; how it was run: as §2
[8] = test system: Pseudomonas aeruginosa; assay: Antimicrobial activity against Pseudomonas aeruginosa H1027 after overnight incubation by broth microdilution method; how it was run: as §1
[9] = test system: Stenotrophomonas maltophilia; assay: Antimicrobial activity against Pseudomonas maltophilia ATCC 13637 after overnight incubation by broth microdilution method; how it was run: as §1
[10] = test system: Enterobacter cloacae; assay: Antimicrobial activity against class C chromosomal beta lactamase expressing Enterobacter cloacae 218R after overnight incubation by broth microdilution method; how it was run: as §1
[11] = test system: Escherichia coli; assay: Antimicrobial activity against extended-spectrum beta-lactamase producing Escherichia coli 63103 after overnight incubation by broth microdilution method; how it was run: as §1
[12] = test system: Escherichia coli; assay: Antimicrobial activity against extended-spectrum beta-lactamase producing Escherichia coli 64771 after overnight incubation by broth microdilution method; how it was run: as §1
[13] = test system: Klebsiella pneumoniae; assay: Antimicrobial activity against extended-spectrum beta-lactamase-resistant Klebsiella pneumoniae 61962 after overnight incubation by broth microdilution method; how it was run: as §2
[14] = test system: Klebsiella pneumoniae; assay: Antimicrobial activity against extended-spectrum beta-lactamase-resistant Klebsiella pneumoniae 63575 after overnight incubation by broth microdilution method; how it was run: as §2
[15] = test system: Staphylococcus aureus; assay: Antimicrobial activity against Staphylococcus aureus ATCC 25923 after overnight incubation by broth microdilution method; how it was run: as §2
[16] = test system: Staphylococcus aureus; assay: Antimicrobial activity against methicillin-resistant Staphylococcus aureus C623 after overnight incubation by broth microdilution method; how it was run: as §2
[17] = test system: Enterococcus faecalis; assay: Antimicrobial activity against Enterococcus faecalis ATCC 29212 after overnight incubation by broth microdilution method; how it was run: as §1
[18] = test system: Enterococcus faecalis; assay: Antimicrobial activity against vancomycin-resistant Enterococcus faecalis w6190(VanA) isolate after overnight incubation by broth microdilution method; how it was run: as §2
[19] = test system: Enterococcus faecalis; assay: Antimicrobial activity against vancomycin-resistant Enterococcus faecalis f43559 (VanB) isolate after overnight incubation by broth microdilution method; how it was run: as §2
[20] = test system: Enterococcus faecium; assay: Antimicrobial activity against vancomycin-resistant Enterococcus faecium mic80(VanA) isolate after overnight incubation by broth microdilution method; how it was run: as §2
[21] = test system: Enterococcus faecium; assay: Antimicrobial activity against vancomycin-resistant Enterococcus faecium t62764(VanB) isolate after overnight incubation by broth microdilution method; how it was run: as §2

Substance: H-WKKWWKRRW-OH
- MIC [1]: 23 µM
- Ratio IC50 [2]: 0.19
- MIC [3]: 46 µM
- MIC [4]: 46 µM
- MIC [5]: 93 µM
- MIC [6]: 46 µM
- MIC [7]: 46 µM
- MIC [8]: 5.8 µM
- MIC [9]: 1.4 µM
- MIC [10]: 23 µM
- MIC [11]: 23 µM
- MIC [12]: 2.9 µM
- MIC [13]: 186 µM
- MIC [14]: 46 µM
- MIC [15]: 1.4 µM
- MIC [16]: 2.9 µM
- MIC [17]: 93 µM
- MIC [18]: > 186 µM
- MIC [19]: > 186 µM
- MIC [20]: 12 µM
- MIC [21]: 5.8 µM

Substance: H-RRFKFIRWW-OH
- MIC [1]: 6.1 µM
- Ratio IC50 [2]: 0.24
- MIC [3]: 24 µM
- MIC [4]: 49 µM
- MIC [5]: 49 µM
- MIC [6]: 12 µM
- MIC [7]: 49 µM
- MIC [8]: 3.1 µM
- MIC [9]: 0.8 µM
- MIC [10]: 12 µM
- MIC [11]: 12 µM
- MIC [12]: 12 µM
- MIC [13]: 98 µM
- MIC [14]: 49 µM
- MIC [15]: 6.1 µM
- MIC [16]: 6.1 µM
- MIC [17]: 12 µM
- MIC [18]: 98 µM
- MIC [19]: 49 µM
- MIC [20]: 6.1 µM
- MIC [21]: 6.1 µM

Substance: H-FRRWWKWFK-OH
- MIC [1]: 1.5 µM
- Ratio IC50 [2]: 0.12
- MIC [3]: 12 µM
- MIC [4]: 3 µM
- MIC [5]: 5.9 µM
- MIC [6]: 5.9 µM
- MIC [7]: 24 µM
- MIC [8]: 1.5 µM
- MIC [9]: 0.8 µM
- MIC [10]: 24 µM
- MIC [11]: 12 µM
- MIC [12]: 6.1 µM
- MIC [13]: 97 µM
- MIC [14]: 24 µM
- MIC [15]: 1.5 µM
- MIC [16]: 3 µM
- MIC [17]: 24 µM
- MIC [18]: 195 µM
- MIC [19]: 97 µM
- MIC [20]: 6.1 µM
- MIC [21]: 6.1 µM

Substance: H-RWRRWKWWL-OH
- MIC [1]: 2.9 µM
- Ratio IC50 [2]: 0.08
- MIC [3]: 12 µM
- MIC [4]: 12 µM
- MIC [5]: 23 µM
- MIC [6]: 5.8 µM
- MIC [7]: 12 µM
- MIC [8]: 0.3 µM
- MIC [9]: 0.7 µM
- MIC [10]: 5.8 µM
- MIC [11]: 5.7 µM
- MIC [12]: 2.9 µM
- MIC [13]: 46 µM
- MIC [14]: 11 µM
- MIC [15]: 2.9 µM
- MIC [16]: 2.9 µM
- MIC [17]: 23 µM
- MIC [18]: 92 µM
- MIC [19]: 92 µM
- MIC [20]: 5.7 µM
- MIC [21]: 1.4 µM

Substance: H-RKRLKWWIY-OH
- MIC [1]: 25 µM
- Ratio IC50 [2]: 0.18
- MIC [3]: 50 µM
- MIC [4]: 50 µM
- MIC [5]: 50 µM
- MIC [6]: 50 µM
- MIC [7]: 50 µM
- MIC [8]: 6.3 µM
- MIC [9]: 3.2 µM
- MIC [10]: 13 µM
- MIC [11]: 6.3 µM
- MIC [12]: 6.3 µM
- MIC [13]: > 202 µM
- MIC [14]: 50 µM
- MIC [15]: 6.3 µM
- MIC [16]: 6.3 µM
- MIC [17]: 50 µM
- MIC [18]: > 202 µM
- MIC [19]: 202 µM
- MIC [20]: 13 µM
- MIC [21]: 3.2 µM

Substance: H-IWWKWRRWV-OH
- MIC [1]: 6 µM
- Ratio IC50 [2]: 0.29
- MIC [3]: 48 µM
- MIC [4]: 12 µM
- MIC [5]: 48 µM
- MIC [6]: 12 µM
- MIC [7]: 48 µM
- MIC [8]: 6 µM
- MIC [9]: 1.5 µM
- MIC [10]: 6 µM
- MIC [11]: 24 µM
- MIC [12]: 6 µM
- MIC [13]: 96 µM
- MIC [14]: 12 µM
- MIC [15]: 3 µM
- MIC [16]: 3 µM
- MIC [17]: 24 µM
- MIC [18]: 48 µM
- MIC [19]: 48 µM
- MIC [20]: 6 µM
- MIC [21]: 3 µM

Substance: H-WKRWWKKWR-OH
- MIC [1]: 23 µM
- Ratio IC50 [2]: 0.2
- MIC [3]: 46 µM
- MIC [4]: 46 µM
- MIC [5]: 93 µM
- MIC [6]: 23 µM
- MIC [7]: 46 µM
- MIC [8]: 5.8 µM
- MIC [9]: 1.4 µM
- MIC [10]: 93 µM
- MIC [11]: 23 µM
- MIC [12]: 2.9 µM
- MIC [13]: 186 µM
- MIC [14]: 46 µM
- MIC [15]: 5.8 µM
- MIC [16]: 5.8 µM
- MIC [17]: 93 µM
- MIC [18]: > 186 µM
- MIC [19]: > 186 µM
- MIC [20]: 23 µM
- MIC [21]: 5.8 µM

Substance: H-KIWWWWRKR-OH
- MIC [1]: 5.9 µM
- Ratio IC50 [2]: 0.13
- MIC [3]: 47 µM
- MIC [4]: 24 µM
- MIC [5]: 47 µM
- MIC [6]: 47 µM
- MIC [7]: 12 µM
- MIC [8]: 5.9 µM
- MIC [9]: 3 µM
- MIC [10]: 94 µM
- MIC [11]: 12 µM
- MIC [12]: 5.9 µM
- MIC [13]: 189 µM
- MIC [14]: 47 µM
- MIC [15]: 5.9 µM
- MIC [16]: 5.9 µM
- MIC [17]: 24 µM
- MIC [18]: 94 µM
- MIC [19]: 94 µM
- MIC [20]: 5.9 µM
- MIC [21]: 1.5 µM
